# Rows were chosen to be rich in hits. Some 3.5% of all compounds tested hit in one or more screens of this group.
# MrgX1 antagonist – blocks BAM8-22 activation of human MrgX1 receptor. Q96LB2. MRGX1-HEK293 calcium flux, Fluo-4, BAM8-22 antagonism; stronger effect = lower value. B-score at 10 µM. hit rate 1.3% among 310,000. AID 588676;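 active = calcium-response B-score plate-corrected more than 3 library SD below zero, starting fluorescence within 5 deviations, no agonist response on first addition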;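 note: peak minus trough fluorescence over baseline after final BAM8-22 challenge near maximal dose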
# Target sequence (Q96LB2 whole entry, looked up): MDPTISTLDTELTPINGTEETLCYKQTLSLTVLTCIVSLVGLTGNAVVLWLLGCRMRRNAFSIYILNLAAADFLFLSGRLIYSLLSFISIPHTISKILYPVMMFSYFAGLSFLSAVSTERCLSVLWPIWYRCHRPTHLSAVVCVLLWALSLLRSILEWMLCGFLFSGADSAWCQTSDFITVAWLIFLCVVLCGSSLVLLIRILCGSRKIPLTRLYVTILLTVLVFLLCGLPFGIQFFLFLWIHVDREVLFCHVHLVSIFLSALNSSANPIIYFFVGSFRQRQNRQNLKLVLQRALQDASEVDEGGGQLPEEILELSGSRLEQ
# MrgX1 PAM – human MrgX1 positive allosteric modulation, primary screen; Q96LB2; MrgX1-HEK293, Fluo-4 calcium flux, FDSS; stronger effect = higher value; B-score at 10 µM; hit rate 0.63% among 310,000;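 active = plate-corrected calcium response at least 3 library SD above typical, normal starting fluorescence, not activating the receptor alone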;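 note: compound read alongside a low EC10 to EC30 dose of BAM8-22 agonist; peak minus trough fluorescence over baseline measured at the second addition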
# MrgX1 agonist – human MrgX1 receptor agonism, primary screen; AID 588627; MrgX1-HEK293 cells, Fluo-4 calcium fluorescence, agonist mode; stronger effect = higher value; hit rate 0.44% among 310,000; B-score at 10 µM; Q96LB2;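 active = calcium response B-score plate-corrected fluorescence ratio at least 3 library SD, with starting fluorescence B-score inside 5 SD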
#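 Assay system: MrgX1-expressing HEK293 cells / Amount: fifteen thousand cells per well / Doses: test compound in the initial addition of three / Timing: cells plated overnight, dye loaded 0.5 h 37 °C, 0.5 h room temperature / Technique: kinetic calcium dye fluorescence, Fluo-4 NW / Control set: positive and negative controls per plate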
# RGS4 block – human RGS4 inhibition; P49798; HEK293 M3R/RGS4 inducible, Fluo-4 calcium flux; stronger effect = higher value; triggered by carbachol at its EC20; B-score at 10 µM; hit rate 0.45% among 310,000;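 active = B-score, a plate-corrected calcium signal, over three deviations above library mean, with baseline fluorescence within five deviations of library mean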;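 note: RGS4 expression induced by doxycycline in cells with stable M3 receptor; B-score is computed from the integrated fluorescence ratio over baseline after carbachol; higher B-score means a larger calcium signal and so more RGS4 inhibition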
# Target sequence (P49798 whole entry, looked up): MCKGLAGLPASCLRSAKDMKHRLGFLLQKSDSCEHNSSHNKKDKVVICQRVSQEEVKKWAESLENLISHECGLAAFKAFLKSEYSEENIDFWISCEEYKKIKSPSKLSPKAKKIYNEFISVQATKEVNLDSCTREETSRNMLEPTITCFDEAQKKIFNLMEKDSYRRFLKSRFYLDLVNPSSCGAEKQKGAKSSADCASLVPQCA
# RGS4 pot – RGS4 potentiation or activation; AID 463111; B-score at 10 µM; hit rate 0.92% among 310,000; HEK293 M3R/inducible RGS4, carbachol calcium flux Fluo4; stronger effect = lower value;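 active = B-score of the integrated calcium signal more than 4 SD below the library mean, with starting fluorescence not abnormally high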;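 note: negative B-score means reduced calcium response which marks RGS4 activation or potentiation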
#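 Material: Inducible-RGS4 HEK293 cells carrying M3 receptor; also added: carbachol at ECmax as muscarinic agonist stimulus; incubation: compound preincubation 20 min at room temperature before agonist; signal: Fluo4-AM (2 µM) calcium-flux fluorescence, kinetic read; measure: integrated calcium ratio converted to B score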
# MrgX1 ag confirm – reconfirmed activator of human MrgX1 receptor signaling. hit rate 78% among 600. shares compounds with MrgX1 agonist. MrgX1-HEK293, Fluo-4 calcium fluorescence, FDSS. activation, % at 10 µM. AID 602412;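 active = calcium signal rise, corrected for plate position, at least 3 library SD high, with starting brightness within 5 such deviations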
# HEK293 Ca flux – MrgX1 antagonist counter-screen hit in parental HEK293 cells | shares compounds with MrgX1 antagonist | Fluo-4 calcium fluorescence, FDSS | AID 624111 | hit rate 2% among 4,000 | fluorescence ratio F(max-min)/F0 at 10 µM;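 active = duplicate-averaged calcium fluorescence ratio at least three times the standard deviation of buffer wells, a nonspecific response in parental cells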
# HEK293 Ca counter – activity in parental HEK293 cells without MrgX1 | parental HEK293 calcium flux, Fluo-4 fluorescence ratio; stronger effect = higher value | fluorescence ratio F(max-min)/F0 at 10 µM | AID 624114 | hit rate 0.4% among 4,000 | shares compounds with MrgX1 antagonist;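 active = calcium fluorescence ratio, averaged over duplicates, at least 3 SD of the buffer-well ratio, meaning a nonspecific response in receptor-free cells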;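 note: untransfected parental HEK293 lacking MrgX1 used as counterscreen for MrgX1 allosteric activators; fluorescence change taken during the second addition on a kinetic imager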
# HEK293 Ca cntr2 – counter-screen for MrgX1 activators: effect in parental HEK293 cells; fluorescence ratio F(max-min)/F0 at 10 µM; shares compounds with MrgX1 antagonist; hit rate 8.7% among 4,000; Fluo-4 calcium fluorescence (FDSS); stronger effect = higher value;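 active = calcium fluorescence ratio at least three times the spread of buffer wells, meaning a non-specific response in parental cells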
# * = called active by the depositor; i = inactive; . = not tested or not shown.
SMILES,MrgX1 antagonist,MrgX1 PAM,MrgX1 agonist,RGS4 block,RGS4 pot,MrgX1 ag confirm,HEK293 Ca flux,HEK293 Ca counter,HEK293 Ca cntr2
Cc1ccc(S(=O)(=O)N2[C@@H](c3ccc(Cl)cc3)C(C(=O)O)=CC[C@H]2c2cccc(C)c2)cc1,i,i,i,.,.,.,.,.,.
Cn1c(-c2ccccc2)c(CCO)c2ccccc21,i,i,43.2*,i,i,183.8%*,i,i,i
O=C(Cc1ccccc1)NN1C(=O)C2C3C=CC(C3)[C@@H]2C1=O (some centres not stated),i,i,i,i,i,.,.,.,.
COC(=O)CSc1nn(-c2ccc(F)cc2)c(=S)s1,i,i,i,i,i,.,.,.,.
CCCn1nc(NS(C)(=O)=O)c2cc3cccc(C)c3nc21,i,i,i,i,i,.,.,.,.
O=C(CNC(=O)c1ccc(Cl)cc1)NCC(F)(F)F,i,i,i,i,i,.,.,.,.
CCOC(=O)c1c(CSC(=N)N)n(C)c2cc(Br)c(OC(C)=O)cc12,i,i,46.5*,i,i,188.1%*,i,i,i
O=C(NCCCN1CCOCC1)[C@@H]1CSC2c3ccccc3C(=O)N21 (some centres not stated),i,i,i,i,i,.,.,.,.
O=C(CCN1C(=O)/C(=C/c2ccccc2F)SC1=S)NC1C=CS(=O)(=O)C1 (configuration not stated),i,i,i,i,i,.,.,.,.
COc1ccc(NC(=O)c2ccco2)cc1NC(=O)c1ccccc1[N+](=O)[O-],i,i,i,i,i,.,.,.,.
CC1CC2(CCCCC2)N2C(=O)C(=O)c3cccc1c32 (configuration not stated),i,i,46*,i,i,195.8%*,i,i,i
O=c1c2cc(Br)ccc2nc(-c2cccc(C(F)(F)F)c2)n1O,i,i,119*,i,i,619.8%*,i,i,144*
CCOc1ccccc1NC(=O)NCc1ccc2c(c1)OCO2,i,i,i,i,i,.,.,.,.
CC(C)(C)C(=O)NC(=S)NNC(=O)c1sc2ccccc2c1Cl,i,i,142*,i,i,917.0%*,i,i,177*
N#Cc1ccc(-c2ccccc2)nc1SCCN1CCOCC1,i,i,27.7*,i,i,171.2%*,i,i,i
Cc1ccc(C(=O)NCc2ccccn2)cc1S(=O)(=O)N1CCCCC1,i,i,i,i,i,.,.,.,.
COc1ccc(C2C(C#N)=C(N)Oc3cccc(O)c32)cc1 (configuration not stated),i,i,28.4*,i,i,i,i,i,i
COc1ccc(C2N=C(c3ccccc3)C(C)(C)N2O)cc1OC (configuration not stated),i,i,i,i,i,.,.,.,.
CN(c1ccccc1)c1nc(N2CCCC2)nc(-n2ccnc2)n1,i,i,47.9*,i,i,170.9%*,i,i,51.2*
COc1ccc2c(c1)cc1n2CCN=C1N,i,i,30.5*,i,i,138.2%*,i,i,i
COc1ccc(OCCn2c(N)nc3ccccc32)cc1,i,i,29.9*,i,i,153.4%*,i,i,i
CCn1nc(C)c(CN2CCCC(C(=O)c3cccc(OC(C)C)c3)C2)c1C (configuration not stated),i,i,i,i,i,.,.,.,.
NC(=O)N1c2ccccc2CC(=O)c2ccccc21,i,i,46.9*,i,i,250.5%*,i,i,52.3*
N=C(N)CCCOc1ccccc1-c1ccccc1,i,i,27.9*,i,i,80.8%*,i,i,i
CC(=O)N1CCCN(Cc2cn(-c3ccc(C)cc3)nc2-c2ccc(F)cc2)CC1,i,i,i,i,i,.,.,.,.
SMILES,MrgX1 antagonist,MrgX1 PAM,MrgX1 agonist,RGS4 block,RGS4 pot,MrgX1 ag confirm,HEK293 Ca flux,HEK293 Ca counter,HEK293 Ca cntr2
Cc1ccc(S(=O)(=O)N(CC(=O)N2CCCCCC2)c2ccccc2)cc1,i,i,i,i,i,.,.,.,.
Cc1cccc(-n2nc3c(c2NC(=O)c2ccc4c(c2)OCO4)CS(=O)(=O)C3)c1C,i,i,i,i,i,.,.,.,.
Cc1ccc(-c2nn(-c3ccccc3)cc2CSC(=N)N)cc1,i,i,43*,i,i,182.0%*,i,i,i
COc1ccccc1Oc1ccnc2cc(Cl)ccc12,i,i,30.1*,i,i,102.7%*,i,i,i
Cc1cc(C)c(S(=O)(=O)Nc2ccc(O)cc2)c(C)c1,i,i,i,i,i,.,.,.,.
Cc1cc(O)c(C(=O)/C=C/c2ccc(Cl)cc2)c(=O)o1,i,i,i,i,i,.,.,.,.
CCn1c(=O)c(C(=O)CN2CCN(S(=O)(=O)c3ccccc3)CC2)c(N)n(Cc2ccccc2)c1=O,i,i,27.4*,i,i,187.8%*,i,i,i
CC(=O)Nc1cccc(OC(=O)c2ccoc2C)c1,i,i,32.9*,i,i,128.5%*,i,i,45.9*
OC(C#CCN1CCCCCC1)(c1ccccc1)c1cccnc1 (configuration not stated),i,i,i,i,i,.,.,.,.
Cc1cccc(N/C(N)=N/c2nc(C)cc(C)n2)c1,i,i,69*,i,i,358.4%*,i,i,75.8*
CC12CCC(=O)N1C(C(=O)Nc1cc(C(F)(F)F)ccc1N1CCCCC1)CS2 (configuration not stated),i,i,i,i,i,.,.,.,.
Cc1cc2cc(CCNC(=O)c3ccc(Br)o3)c(=O)[nH]c2cc1C,i,i,i,i,i,.,.,.,.
COc1ccc(CCNC(=O)COc2ccc3c(C)cc(=O)oc3c2)cc1OC,i,i,i,i,i,.,.,.,.
O=C(NCc1ccco1)Nc1ccc(Br)cc1,i,i,i,i,i,.,.,.,.
CCN(CC)C(=O)COc1coc(CN2CCN(c3ccccc3)CC2)cc1=O,i,i,i,i,i,.,.,.,.
CCOC(=O)c1c(NC(=O)c2ccccc2C(=O)O)sc2c1CCCC2,i,i,34.1*,i,i,191.8%*,i,i,i
CCCCOc1ccc(CSc2nnc(C)n2N)cc1[N+](=O)[O-],i,i,i,i,i,.,.,.,.
CCOc1ccc(OCCOC(=O)C2CCN(S(=O)(=O)c3ccc(C)c(C)c3)CC2)cc1,i,i,i,i,i,.,.,.,.

# Compound activity from PubChem BioAssay.
